# ChEMBL document CHEMBL1687928, “Discovery, optimization, and pharmacological characterization of novel heteroaroylphenylureas antagonists of C-C chemokine ligand 2 function” (J Med Chem, 2011)
# Activity calls are given as the source filed them. The rule behind the calls is not given here.
# What was measured:
# [1] = Aqueous solubility of the compound at pH 1.2; assay type: physicochemical
# [2] = Aqueous solubility of the compound at pH 7.4; assay type: physicochemical
# [3] = target: T1, CYP1A2 (Homo sapiens, UniProt P05177); test: Inhibition of CYP1A2 at 1 uM; assay type: ADME
# T1 sequence (P05177 whole entry): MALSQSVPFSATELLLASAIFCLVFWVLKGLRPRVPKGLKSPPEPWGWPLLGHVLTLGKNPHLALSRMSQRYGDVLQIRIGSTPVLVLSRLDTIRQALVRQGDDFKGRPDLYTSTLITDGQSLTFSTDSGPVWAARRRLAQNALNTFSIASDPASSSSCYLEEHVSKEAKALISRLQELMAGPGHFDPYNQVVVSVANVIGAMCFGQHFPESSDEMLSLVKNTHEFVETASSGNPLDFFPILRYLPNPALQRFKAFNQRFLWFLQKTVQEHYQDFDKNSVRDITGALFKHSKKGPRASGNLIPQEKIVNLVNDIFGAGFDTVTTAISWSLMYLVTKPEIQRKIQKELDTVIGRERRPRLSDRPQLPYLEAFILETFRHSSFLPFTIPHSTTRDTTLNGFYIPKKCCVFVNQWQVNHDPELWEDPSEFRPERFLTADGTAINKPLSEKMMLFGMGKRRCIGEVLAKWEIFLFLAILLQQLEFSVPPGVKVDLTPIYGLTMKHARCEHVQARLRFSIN
# [4] = target: T1, CYP1A2; test: Inhibition of CYP1A2 at 100 uM; assay type: ADME
# [5] = target: T2, CYP3A4 (Homo sapiens, UniProt P08684); test: Inhibition of CYP3A4 at 1 uM; assay type: ADME
# T2 sequence (P08684 whole entry): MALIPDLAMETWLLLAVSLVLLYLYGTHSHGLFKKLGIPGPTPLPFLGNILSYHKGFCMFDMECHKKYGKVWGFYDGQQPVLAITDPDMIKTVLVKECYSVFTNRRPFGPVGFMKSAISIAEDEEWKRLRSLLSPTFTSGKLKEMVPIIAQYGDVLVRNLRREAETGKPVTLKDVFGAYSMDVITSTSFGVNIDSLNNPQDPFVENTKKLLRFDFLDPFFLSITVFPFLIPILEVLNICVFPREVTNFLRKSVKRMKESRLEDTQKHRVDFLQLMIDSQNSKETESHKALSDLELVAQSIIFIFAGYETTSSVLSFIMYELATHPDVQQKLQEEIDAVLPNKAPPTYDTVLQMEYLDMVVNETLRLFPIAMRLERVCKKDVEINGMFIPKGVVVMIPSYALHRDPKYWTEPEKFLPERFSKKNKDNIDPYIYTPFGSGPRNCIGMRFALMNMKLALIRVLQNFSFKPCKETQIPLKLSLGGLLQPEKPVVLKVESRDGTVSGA
# [6] = target: T2, CYP3A4; test: Inhibition of CYP3A4 at 100 uM; assay type: ADME
# [7] = target: T3, CYP2C9 (Homo sapiens, UniProt P11712); test: Inhibition of CYP2C9 at 1 uM; assay type: ADME
# T3 sequence (P11712 whole entry): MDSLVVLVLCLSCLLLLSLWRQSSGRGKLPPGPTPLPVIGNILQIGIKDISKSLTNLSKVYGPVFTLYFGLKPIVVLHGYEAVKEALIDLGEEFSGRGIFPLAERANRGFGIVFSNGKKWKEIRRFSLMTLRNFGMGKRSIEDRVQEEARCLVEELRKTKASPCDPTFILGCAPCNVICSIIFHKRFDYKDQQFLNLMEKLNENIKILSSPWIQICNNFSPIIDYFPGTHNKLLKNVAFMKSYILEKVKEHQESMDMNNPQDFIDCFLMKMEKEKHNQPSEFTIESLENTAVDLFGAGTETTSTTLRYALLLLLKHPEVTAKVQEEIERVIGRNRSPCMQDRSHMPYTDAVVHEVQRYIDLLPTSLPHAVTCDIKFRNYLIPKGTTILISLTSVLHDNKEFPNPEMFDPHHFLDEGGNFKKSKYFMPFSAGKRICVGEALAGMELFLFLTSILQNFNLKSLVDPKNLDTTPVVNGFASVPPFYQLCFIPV
# [8] = target: T3, CYP2C9; test: Inhibition of CYP2C9 at 100 uM; assay type: ADME
# [9] = target: T4, CYP2C19 (Homo sapiens, UniProt P33261); test: Inhibition of CYP2C19 at 1 uM; assay type: ADME
# T4 sequence (P33261 whole entry): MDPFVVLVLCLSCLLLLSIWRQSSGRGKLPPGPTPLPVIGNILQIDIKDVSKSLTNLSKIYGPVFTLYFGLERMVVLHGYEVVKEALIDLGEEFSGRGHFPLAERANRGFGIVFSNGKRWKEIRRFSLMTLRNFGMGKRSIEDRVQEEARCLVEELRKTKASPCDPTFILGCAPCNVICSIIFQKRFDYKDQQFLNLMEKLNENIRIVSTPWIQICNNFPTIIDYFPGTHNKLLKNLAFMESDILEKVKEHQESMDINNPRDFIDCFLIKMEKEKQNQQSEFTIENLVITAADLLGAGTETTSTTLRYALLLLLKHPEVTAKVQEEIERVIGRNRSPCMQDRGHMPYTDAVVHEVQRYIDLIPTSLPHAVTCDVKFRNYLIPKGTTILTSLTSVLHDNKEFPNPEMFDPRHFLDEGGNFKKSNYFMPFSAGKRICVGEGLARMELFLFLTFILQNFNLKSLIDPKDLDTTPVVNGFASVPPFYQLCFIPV
# [10] = target: T4, CYP2C19; test: Inhibition of CYP2C19 at 100 uM; assay type: ADME
# [11] = target: T5, CYP2D6 (Homo sapiens, UniProt P10635); test: Inhibition of CYP2D6 at 1 uM; assay type: ADME
# T5 sequence (P10635 whole entry): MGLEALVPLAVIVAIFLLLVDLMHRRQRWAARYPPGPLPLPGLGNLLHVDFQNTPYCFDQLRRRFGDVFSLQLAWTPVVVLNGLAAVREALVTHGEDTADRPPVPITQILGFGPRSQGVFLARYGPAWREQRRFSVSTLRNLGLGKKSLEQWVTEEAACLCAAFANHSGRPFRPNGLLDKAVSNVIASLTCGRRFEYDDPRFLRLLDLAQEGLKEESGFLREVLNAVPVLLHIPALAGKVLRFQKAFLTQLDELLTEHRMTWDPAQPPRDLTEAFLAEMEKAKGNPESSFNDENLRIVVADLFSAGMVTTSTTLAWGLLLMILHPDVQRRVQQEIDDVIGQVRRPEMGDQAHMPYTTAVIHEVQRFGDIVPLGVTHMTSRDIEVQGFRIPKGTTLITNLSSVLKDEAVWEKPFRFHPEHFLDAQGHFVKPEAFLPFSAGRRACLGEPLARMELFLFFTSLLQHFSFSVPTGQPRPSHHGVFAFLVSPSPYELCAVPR
# [12] = target: T5, CYP2D6; test: Inhibition of CYP2D6 at 100 uM; assay type: ADME
# [13] = Half life in rat at 5 mg/kg, iv; assay type: ADME, organism-based; parameters: dose 5 mg/kg, route intravenous; conditions: in vivo
# [14] = AUC (0 to 24 hrs) in rat at 5 mg/kg, iv; assay type: ADME, organism-based; parameters: time < 24 hr, dose 5 mg/kg, route intravenous; conditions: plasma
# [15] = Volume of distribution at steady state in rat at 5 mg/kg, iv; assay type: ADME, organism-based; parameters: dose 5 mg/kg, route intravenous; conditions: in vivo, read-out: Vdss
# In short: (§1)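 Rats, not fasted, received a single intravenous or oral dose.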
# [16] = Clearance in rat at 5 mg/kg, iv; assay type: ADME, organism-based; parameters: dose 5 mg/kg, route intravenous; conditions: in vivo
# [17] = Cmax in rat at 5 mg/kg, po; assay type: ADME, organism-based; parameters: dose 5 mg/kg, route oral; conditions: in vivo
# [18] = Tmax in rat at 5 mg/kg, po; assay type: ADME, organism-based; parameters: dose 5 mg/kg, route oral; conditions: in vivo; in short: as §1
# [19] = Half life in rat at 5 mg/kg, po; assay type: ADME, organism-based; parameters: dose 5 mg/kg, route oral; conditions: in vivo
# [20] = AUC (0 to 24 hrs) in rat at 5 mg/kg, po; assay type: ADME, organism-based; parameters: time < 24 hr, dose 5 mg/kg, route oral; conditions: plasma
# [21] = test system: Rattus norvegicus; test: Oral bioavailability in rat at 5 mg/kg, po; assay type: ADME, organism-based; conditions: in vivo; in short: as §1
# [22] = Cmax in rat at 30 mg/kg, po; assay type: ADME, organism-based; parameters: dose 30 mg/kg, route oral; conditions: in vivo
# [23] = Tmax in rat at 30 mg/kg, po; assay type: ADME, organism-based; parameters: dose 30 mg/kg, route oral; conditions: in vivo; in short: as §1
# [24] = AUC (0 to 24 hrs) in rat at 30 mg/kg, po; assay type: ADME, organism-based; parameters: time < 24 hr, dose 30 mg/kg, route oral; conditions: plasma
# [25] = Cmax in rat at 100 mg/kg, po; assay type: ADME, organism-based; parameters: dose 100 mg/kg, route oral; conditions: in vivo
# [26] = Tmax in rat at 100 mg/kg, po; assay type: ADME, organism-based; parameters: dose 100 mg/kg, route oral; conditions: in vivo; in short: as §1
# [27] = AUC (0 to 24 hrs) in rat at 100 mg/kg, po; assay type: ADME, organism-based; parameters: time < 24 hr, dose 100 mg/kg, route oral; conditions: plasma
# [28] = test system: Mus musculus; test: Immunosuppressive activity in delayed-type hypersensitivity po dosed […] ICR mouse assessed as inhibition of sheep RBC-induced foot-pad swelling administered 1 hr prior and 2 hr after SRBC challenge measured on day 5 by Plethysmometer; assay type: functional, organism-based
# [29] = test system: Rattus norvegicus; test: Antiinflammatory activity in collagen-induced arthritis Lewis rat model assessed as inhibition of paw edema at 2 to 30 mg/kg, po BID for 28 days measured on […] by Plethysmometer; assay type: functional, organism-based
# In short: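 Female Lewis SPF rats, 6 weeks old (n = 8/group), were immunized at the tail base with 900 μg bovine type II collagen in Freund's complete adjuvant (4 mg/mL M. tuberculosis) on day 0. A 450 μg boost followed on day 7. Compound in 5% aqueous gum arabic was gavaged b.i.d. for 28 days from day 0, against vehicle; methotrexate 3×/week served as positive control. Hind-limb volume was read by plethysmometer on days 0, 12, 14, 21 and 28, as % increase over day 0.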
# [30] = test system: Rattus norvegicus; test: Inhibition of bone resorption in joints of collagen-induced arthritis Lewis rat model at 30 mg/kg, po BID for 28 days; assay type: functional, organism-based; parameters: dose 30 mg/kg
# In short: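 Female Lewis SPF rats, 6 weeks old (n = 8/group). CIA was induced on day 0 by intradermal injection at the tail base of 900 μg bovine type II collagen in Freund's complete adjuvant, with a 450 μg boost on day 7. Compound in 5% gum arabic was given by gavage b.i.d. for 28 days from day 0. Hind-paw radiographs were taken on day 29 and scored blind from 0 to 4, averaging both legs. Two-tailed t test.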
# [31] = test system: Rattus norvegicus; test: Drug uptake in collagen-induced Lewis rat tarasal joints at 2 to 30 mg/kg, po measured 5 hrs after last dosing; assay type: functional, organism-based
# In short: (§2)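 In the rat collagen-induced arthritis study (oral b.i.d. dosing for 28 days), compound concentration was measured in plasma, tarsal homogenates and thigh-bone marrow. Samples were taken 5 h after the last dose on day 28.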
# [32] = test system: Rattus norvegicus; test: Drug uptake in collagen-induced Lewis rat bone marrow at 2 to 30 mg/kg, po measured 5 hrs post last dose; assay type: functional, organism-based; in short: as §2
# [33] = test system: Rattus norvegicus; test: Antiinflammatory activity in complete Freund's adjuvant-induced Lewis rat arthritis model assessed as inhibition of paw edema at 30 mg/kg, po BID; assay type: functional, organism-based; parameters: dose 30 mg/kg
# In short: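 Female Lewis SPF rats, 6 weeks old (n = 8/group), received an intradermal right hind footpad injection of 100 μL PBS-emulsified Freund's complete adjuvant (10 mg/mL M. butyricum). From day 10, compound in 5% gum arabic or vehicle was gavaged b.i.d. for a further 18 days; methotrexate 3×/week was the positive control. Left hind-limb volume was read by plethysmometer on days 0, 8, 15, 21 and 28, as % increase over day 0.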
# [34] = test system: Mus musculus; test: Antiinflammatory activity in complete Freund's adjuvant-induced C57BL/6 mouse assessed as delay in autoimmune encephalomyelitis disease progression at 30 mg/kg, po BID; assay type: functional
# In short: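 MOG33-55 peptide emulsion given subcutaneously to C57BL/6 mice, with intravenous pertussis vaccine (350 ng) right after and again 48 h later. Compound dissolved at 4 mg/mL in 3% aqueous Tween 80 (stored at 4 C), or water as vehicle, given orally b.i.d. from the day of immunization (day 0). Mice monitored daily for disease onset and clinical score (0–5 scale).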
# [35] = organism: Mus musculus; test: Antiinflammatory activity in Freund's adjuvant-induced C57BL/6 mouse assessed as decrease in inflammatory cell infiltrates in brain; assay type: functional, organism-based
# In short: (§3)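 C57BL/6 mice were immunized s.c. with a MOG33-55 peptide emulsion and given pertussis vaccine (350 ng i.v.) right away and again 48 h later. From day 0, compound in 3% aqueous Tween 80 (4 mg/mL) or water was dosed orally b.i.d. Tissue cellular infiltrate was scored 0–5, from few small perivascular/meningeal infiltrates up to very large extensive infiltrate.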
# [36] = organism: Mus musculus; test: Antiinflammatory activity in Freund's adjuvant-induced C57BL/6 mouse assessed as decrease in inflammatory cell infiltrates in cerebellum; assay type: functional, organism-based; in short: as §3
# [37] = organism: Mus musculus; test: Antiinflammatory activity in Freund's adjuvant-induced C57BL/6 mouse assessed as decrease in inflammatory cell infiltrates in spinal cord; assay type: functional, organism-based; in short: as §3
# [38] = test system: Mus musculus; test: Toxicity in ICR mouse at 100 mg/kg, po administered as single dose; assay type: organism-based; parameters: dose 100 mg/kg, route oral; conditions: in vivo
# [39] = test system: Mus musculus; test: Toxicity in ICR mouse assessed as occurrence of hypoactivity at 500 mg/kg, po administered as single dose; assay type: organism-based; parameters: dose 500 mg/kg, route oral; conditions: in vivo
# [40] = test system: Mus musculus; test: Toxicity in ICR mouse assessed as CNS excitation at 1000 mg/kg, po administered as single dose; assay type: organism-based; parameters: dose 1000 mg/kg, route oral; conditions: in vivo
# [41] = test system: Mus musculus; test: Toxicity in ICR mouse assessed as increase in feeding behavior at 1000 mg/kg, po administered as single dose; assay type: organism-based; parameters: dose 1000 mg/kg, route oral; conditions: in vivo
# [42] = test system: Mus musculus; test: Toxicity in ICR mouse at 30 mg/kg, po QD for 14 days; assay type: organism-based; parameters: dose 30 mg/kg, route oral; conditions: in vivo, 336 h
# In short: (§4)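 Repeated-dose study in 6-week-old male ICR mice. Vehicle or 30, 100 or 300 mg/kg was given orally once daily for 14 days. Survival, behavior, body weight and liver enzymes (AST, ALT) were monitored.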
# [43] = test system: Mus musculus; test: Toxicity in ICR mouse at 100 mg/kg, po QD for 14 days; assay type: organism-based; parameters: dose 100 mg/kg, route oral; conditions: in vivo, 336 h; in short: as §4
# [44] = test system: Mus musculus; test: Toxicity in ICR mouse assessed as increase in AST level at 300 mg/kg, po QD for 14 days; assay type: organism-based; parameters: dose 300 mg/kg, route oral; conditions: in vivo, 336 h; in short: as §4
# [45] = test system: Mus musculus; test: Toxicity in ICR mouse assessed as increase in ALT level at 300 mg/kg, po QD for 14 days; assay type: organism-based; parameters: dose 300 mg/kg, route oral; conditions: in vivo, 336 h; in short: as §4
# [46] = test system: Mus musculus; test: Toxicity in ICR mouse assessed as vacuolar degeneration in liver at 300 mg/kg, po QD for 14 days; assay type: organism-based; parameters: dose 300 mg/kg, route oral; conditions: in vivo, 336 h
# [47] = test system: Mus musculus; test: Toxicity in ICR mouse assessed as vacuolar degeneration in kidney at 300 mg/kg, po QD for 14 days; assay type: organism-based; parameters: dose 300 mg/kg, route oral; conditions: in vivo, 336 h
smiles,measurement,setting,value
Cc1nn(C)c2nc(N(C)CCN(C)C)c(C(=O)NC(=O)Nc3cccc(OC(C)C)c3)cc12.Cl,solubility,[1],31.3 µg/mL
same,solubility,[2],7.8 µg/mL
same,inhibition at 1 µM,[3],-12%
same,inhibition at 100 µM,[4],-2%
same,inhibition at 1 µM,[5],4%
same,inhibition at 100 µM,[6],49%
same,inhibition at 1 µM,[7],11%
same,inhibition at 100 µM,[8],36%
same,inhibition at 1 µM,[9],-8%
same,inhibition at 100 µM,[10],34%
same,inhibition at 1 µM,[11],-5%
same,inhibition at 100 µM,[12],73%
same,half-life,[13],10 h
same,AUC(0-t) at 24 h,[14],2690 ng·h/mL
same,Vd,[15],9.9 L/kg
same,clearance,[16],31.7 mL/min/kg
same,Cmax,[17],129 ng/mL
same,Tmax,[18],5 h
same,half-life,[19],> 24 h
same,AUC(0-t) at 24 h,[20],1620 ng·h/mL
same,F,[21],60%
same,Cmax,[22],383 ng/mL
same,Tmax,[23],3 h
same,AUC(0-t) at 24 h,[24],5570 ng·h/mL
same,Cmax,[25],927 ng/mL
same,Tmax,[26],3 h
same,AUC(0-t) at 24 h,[27],15100 ng·h/mL
same,Activity,[28],Active
same,Activity,[29],Dose-dependent effect
same,Activity,[30],Active
same,Drug uptake,[31],Active
same,Drug uptake,[32],Active
same,Activity,[33],Active
same,Activity,[34],32.7 days
same,Activity,[35],Active
same,Activity,[36],Active
same,Activity,[37],Active
same,Activity,[38],Non-toxic
same,Activity,[39],Toxic
same,Activity,[40],Toxic
same,Activity,[41],Toxic
same,Activity,[42],Non-toxic
same,Activity,[43],Non-toxic
same,Activity,[44],Toxic
same,Activity,[45],Toxic
same,Activity,[46],Toxic
same,Activity,[47],Toxic
